Experimental data published in ChEMBL document CHEMBL1151850, “Triterpenoid saponins from Dianthus versicolor” (J Nat Prod, 2009).

What was measured:
HFL1 = assay: Cytotoxicity against human HFL1 cells after 24 hrs by MTT assay; assay type: cell-based; conditions: HFL1, 24 h
How it was run: (§1)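 Grown in DMEM with 10% fetal calf serum, 2 mM L-glutamine and penicillin/streptomycin at 37 °C, 5% CO2. 10^4 cells/well adhered 24 h before serial dilutions were added (DMSO stock diluted in medium, final DMSO <1%), in parallel triplicate wells. After 24 h exposure, MTT added for 4 h. Formazan dissolved in DMSO; viability read as absorbance at 570 nm.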

[1] = Cytotoxicity against human EVC304 cells after 24 hrs by MTT assay; assay type: cell-based; conditions: EVC304, 24 h
How it was run: (§2)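 Cells kept at 37 °C, 5% CO2 in RPMI-1640 with 10% fetal calf serum, subcultured twice weekly. Plated at 10^4 cells/well and allowed to adhere 24 h. Serial dilutions added from DMSO stock diluted in RPMI-1640, final DMSO below 1%, triplicate wells. After 24 h, MTT added for 4 h. Formazan dissolved in DMSO, absorbance read at 570 nm.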

[2] = Cytotoxicity against human BGC803 cells after 24 hrs by MTT assay; assay type: functional, cell-based; conditions: BGC803, 24 h; how it was run: as §2
MCF7 = assay: Cytotoxicity against human MCF7 cells after 24 hrs by MTT assay; assay type: functional, cell-based; conditions: MCF7, 24 h; how it was run: as §1
HepG2 = assay: Cytotoxicity against human HepG2 cells after 24 hrs by MTT assay; assay type: functional, cell-based; conditions: HepG2, 24 h; how it was run: as §1

Compound	IC50 (HFL1) [µM]	IC50 [1] [µM]	IC50 [2] [µM]	IC50 (MCF7) [µM]	IC50 (HepG2) [µM]
CC1(C)CC[C@]2(C(=O)O)CC[C@]3(C)C(=CC[C@@H]4[C@@]5(C)CC[C@H](O)[C@@](C)(C(=O)O[C@@H]6O[C@H](CO[C@@H]7O[C@H](CO)[C@@H](O)[C@H](O)[C@H]7O[C@@H]7O[C@H](CO)[C@@H](O)[C@H](O)[C@H]7O)[C@@H](O)[C@H](O[C@@H]7O[C@H](CO)[C@@H](O)[C@H](O)[C@H]7O)[C@H]6O)[C@@H]5CC[C@]43C)[C@@H]2C1 [VACCAROID C]	3.8	8.7	9.4	> 10	> 10
CC1(C)CC[C@]2(C(=O)O[C@@H]3O[C@H](CO[C@@H]4O[C@H](CO)[C@@H](O)[C@H](O)[C@H]4O[C@@H]4O[C@H](CO)[C@@H](O)[C@H](O)[C@H]4O)[C@@H](O)[C@H](O[C@@H]4O[C@H](CO)[C@@H](O)[C@H](O)[C@H]4O)[C@H]3O)[C@H](O)C[C@]3(C)C(=CC[C@@H]4[C@@]5(C)CC[C@H](O)[C@@](C)(C(=O)O[C@@H]6O[C@H](CO)[C@@H](O)[C@H](O)[C@H]6O)[C@@H]5CC[C@]43C)[C@@H]2C1 [DIANVERSICOSIDE E]	3.5	9.1	7.4	> 10	> 10
CC1(C)CC[C@]2(C(=O)O[C@@H]3O[C@H](CO[C@@H]4O[C@H](COC(=O)C[C@@](C)(O)CC(=O)O)[C@@H](O)[C@H](O)[C@H]4O[C@@H]4O[C@H](CO)[C@@H](O)[C@H](O)[C@H]4O)[C@@H](O)[C@H](O[C@@H]4O[C@H](CO)[C@@H](O)[C@H](O)[C@H]4O)[C@H]3O)[C@H](O)C[C@]3(C)C(=CC[C@@H]4[C@@]5(C)CC[C@H](O)[C@@](C)(C(=O)O)[C@@H]5CC[C@]43C)[C@@H]2C1 [DIANVERSICOSIDE B]	3.1	7.7	5.7	> 10	> 10
CC1(C)CC[C@]2(C(=O)O[C@@H]3O[C@H](CO[C@@H]4O[C@H](CO)[C@@H](O)[C@H](O)[C@H]4O[C@@H]4O[C@H](CO)[C@@H](O)[C@H](O)[C@H]4O)[C@@H](O)[C@H](O[C@@H]4O[C@H](CO)[C@@H](O)[C@H](O)[C@H]4O)[C@H]3O)CC[C@]3(C)C(=CC[C@@H]4[C@@]5(C)CC[C@H](O)[C@@](C)(C(=O)O)[C@@H]5CC[C@]43C)[C@@H]2C1 [VACCAROID A]	7.8	4.1	5.3	> 10	> 10
CC1(C)CC[C@]2(C(=O)O[C@@H]3O[C@H](CO[C@@H]4O[C@H](COC(=O)C[C@@](C)(O)CC(=O)O)[C@@H](O)[C@H](O)[C@H]4O[C@@H]4O[C@H](CO)[C@@H](O)[C@H](O)[C@H]4O)[C@@H](O)[C@H](O)[C@H]3O)[C@H](O)C[C@]3(C)C(=CC[C@@H]4[C@@]5(C)CC[C@H](O)[C@@](C)(C(=O)O[C@@H]6O[C@H](CO)[C@@H](O)[C@H](O)[C@H]6O)[C@@H]5CC[C@]43C)[C@@H]2C1 [DIANVERSICOSIDE A]	2.8	8.4	6.2	> 10	> 10
CC1(C)CC[C@]2(C(=O)O[C@@H]3O[C@H](CO[C@@H]4O[C@H](CO)[C@@H](O)[C@H](O)[C@H]4O[C@@H]4O[C@H](CO)[C@@H](O)[C@H](O)[C@H]4O)[C@@H](O)[C@H](O)[C@H]3O)[C@H](O)C[C@]3(C)C(=CC[C@@H]4[C@@]5(C)CC[C@H](O)[C@@](C)(C(=O)O[C@@H]6O[C@H](CO)[C@@H](O)[C@H](O)[C@H]6O)[C@@H]5CC[C@]43C)[C@@H]2C1 [DIANVERSICOSIDE F]	4.4	9.6	9.7	> 10	> 10
CC1(C)CC[C@]2(C(=O)O[C@@H]3O[C@H](CO[C@@H]4O[C@H](CO)[C@@H](O)[C@H](O)[C@H]4O[C@@H]4O[C@H](CO)[C@@H](O)[C@H](O)[C@H]4O)[C@@H](O)[C@H](O[C@@H]4O[C@H](CO)[C@@H](O)[C@H](O)[C@H]4O)[C@H]3O)CC[C@]3(C)C(=CC[C@@H]4[C@@]5(C)CC[C@H](O[C@@H]6OC[C@H](O)[C@H](O)[C@H]6O)[C@@](C)(C(=O)O)[C@@H]5CC[C@]43C)[C@@H]2C1 [DIANVERSICOSIDE G]	3.3	6.2	6.8	> 10	> 10
CC1(C)CC[C@]2(C(=O)O[C@@H]3O[C@H](CO[C@@H]4O[C@H](COC(=O)C[C@@](C)(O)CC(=O)O)[C@@H](O)[C@H](O)[C@H]4O[C@@H]4O[C@H](CO)[C@@H](O)[C@H](O)[C@H]4O)[C@@H](O)[C@H](O[C@@H]4O[C@H](CO)[C@@H](O)[C@H](O)[C@H]4O)[C@H]3O)CC[C@]3(C)C(=CC[C@@H]4[C@@]5(C)CC[C@H](O)[C@@](C)(C(=O)O)[C@@H]5CC[C@]43C)[C@@H]2C1 [DIANVERSICOSIDE D]	3.4	3.9	2.9	> 10	> 10
